ChEMBL document CHEMBL1158708, “Cerylimycins [corrected] A and B: antibacterial triterpenes from the new species Tricholoma sp. AU1” (J Nat Prod, 2005)

How the values were obtained:
[1] = tested on: THP-1; assay: Cytotoxicity against human THP1 cells after 72 hrs by WST-1 assay; format: cell-based; settings: THP-1, 72 h
In short: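 THP-1 cells kept in RPMI 1640 with 10% FBS, 2 mM L-glutamine, penicillin/streptomycin and 10 μM 2-mercaptoethanol at 37 °C, 5% CO₂. Seeded at 2.5 × 10⁴ cells/well and exposed to samples at 250 μg/mL final for 72 h. WST-1 added for 1–2 h, absorbance read at 450 nm. Controls were 10 μM camptothecin and 0.1% DMSO.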

[2] = tested on: Klebsiella pneumoniae; assay: Antimicrobial activity against Klebsiella pneumoniae after 18 hrs; format: functional, organism-based
In short: (§1)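 Strains grown on Mueller-Hinton agar, then in Mueller-Hinton broth with CaCl₂/MgCl₂ at 37 °C for 18 h. Serially diluted (K. pneumoniae and P. aeruginosa 10^-6, S. aureus 10^-8, S. pneumoniae 10^-4, as cfu/mL) and equilibrated 30 min at 37 °C. Incubated with samples, shaken at 37 °C and 60% humidity for 18 h. Read at OD650. Streptomycin 50 μg/mL control wells.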

[3] = tested on: Streptococcus pneumoniae; assay: Antimicrobial activity against Streptococcus pneumoniae after 18 hrs; format: functional, organism-based; in short: as §1
[4] = tested on: Pseudomonas aeruginosa; assay: Antimicrobial activity against Pseudomonas aeruginosa after 18 hrs; format: functional, organism-based; in short: as §1
[5] = tested on: Staphylococcus aureus; assay: Antimicrobial activity against Staphylococcus aureus after 18 hrs; format: functional, organism-based; in short: as §1

Row | SMILES | IC50 [1] [µM] | IC50 [2] [µM] | IC50 [3] [µM] | IC50 [4] [µM] | IC50 [5] [µM]
1 | C=C1CC[C@H]2C(C)(C)[C@H](O)CC[C@]2(C)[C@@H]1C[C@@H]1CCC(=C)[C@H](CC/C(C)=C/COC=O)[C@@]1(C)C(=O)O [TRICHOMYCIN A] | > 1000 | > 500 | 5 | > 500 | 12
2 | C=C1CC[C@H]2C(C)(C)[C@H](O)CC[C@]2(C)[C@@H]1C[C@@H]1CCC(=C)[C@H](CC/C(C)=C/CO)[C@@]1(C)C(=O)O [TRICHOMYCIN B] | 640 | > 473 | 6 | > 473 | 12
